Measured values as given in the EternaBench riboswitch data.

Tested on: MS2 coat protein
Test: apparent Kd, MS2 coat protein; higher = weaker binding; RNA-MaP array; FMN 200 µM where present
Summary of the method: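 Designs were transcribed by stalled E. coli RNA polymerase on Illumina sequencing-chip clusters. They were titrated with SNAP-549-labelled MS2 coat protein from 0.7 or 1.5 nM, doubling to 3 µM, in 100 mM Tris-HCl pH 7.5, 80 mM KCl, 4 mM MgCl2, BSA, DTT, yeast tRNA and Tween-20, without and then with constant ligand. The apparent Kd is the median of filtered per-cluster fits after normalisation of green signal to red-channel RNA signal and control-cluster median Fmax.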

[1] = designed as: OFF switch for flavin mononucleotide, no ligand
[2] = ligand present: flavin mononucleotide, designed as: OFF switch for flavin mononucleotide
[3] = designed as: ON switch for flavin mononucleotide, no ligand
[4] = ligand present: flavin mononucleotide, designed as: ON switch for flavin mononucleotide

Row | Sequence | apparent Kd [1] [nM] | apparent Kd [2] [nM] | apparent Kd [3] [nM] | apparent Kd [4] [nM]
1 | GUAUUGUGAGGAUAUCCAAUAUAUGACAUGAGGAUCACCCAUGUUUCCACUCGUACCUCCGGAGAAGGCACAGUUU | 28.3 | 24.3 | – | –
2 | GUCAAGCUAGGAUAUACAUGAGGAUCACCCAUGUUAUCCUCGUGGGCAGUUUCUUCAUGUAGAAGGAGCAAAGG | 38 | 16.6 | – | –
3 | GUCAAGUGAGGAUAUGAUUGUACAACAGACUAGCGUCUGCAUCAGAAGGCACAUGAGGAUCACCCAUGUUUGUC | 19.6 | 16.2 | – | –
4 | GUCACGAAUGUAGGAUAUCGAGUGGAAUACACUCGAGAAGGACAUGAGGAUCACCCAUGUCAAAUGAAAGAUAAUAAACGUGAC | 14.6 | 18.8 | – | –
5 | GUCACGAAUGUAGGAUAUCGAGUGGAUAACACUCGAGAAGGACAUGAGGAUCACCCAUGUAAAAUGAAAGAUAAUAAACGUGAC | 17.6 | 50.5 | – | –
6 | GUCACGUCAGGAUAUCUGAUGUCUAACUUCGGUUAGACAUCAGAGAAGGGACAUGAGGAUCACCCAUGUGACAG | 140 | 275 | – | –
7 | GUCAGCUCCUGAGGAUAUACAACACUGCUUCGGCAGUGUAUUAAGAUCACAUGAGGAUCACCCAUGUAGAAGGCACGAGCUGAU | 12.1 | 156 | – | –
8 | GUCAGCUCGUGAGGAUAUACAACACUGAUUCGGCAGUGUAUUAAGAUCACAUGAGGAUCACCCAUGUAGAAGGCACGAGCUGAU | 17.2 | 275 | – | –
9 | GUCAGCUCGUGAGGAUAUACAACACUGCUUCCGCAGUGUAUUAAGAUCACAUGAGGAUCACCCAUGUAGAAGGCACGAGCUGAU | 13.7 | 222 | – | –
10 | GUCAGCUCGUGAGGAUAUACAACACUGCUUCGACAGUGUAUUAAGAUCACAUGAGGAUCACCCAUGUAGAAGGCACGAGCUGAU | 13.6 | 211 | – | –
11 | GUCAGCUCGUGAGGAUAUACAACACUGCUUCGGCAGUGGAUUAAGAUCACAUGAGGAUCACCCAUGUAGAAGGCACGAGCUGAU | 16.2 | 423 | – | –
12 | GUCAGCUCGUGAGGAUAUACAUCACUGCUUCGGCAGUGUAUUAAAAUAACAUGAGGAUCACCCAUGUAGAAGGCACGAGCUGAU | 4.69 | 5.51 | – | –
13 | GUCAGCUCGUGAGGAUAUACAUCACUGCUUCGGCAGUGUAUUAAGUUCACAUGAGGAUCACCCAUGUAGAAGGCACGAGCUGAU | 15.2 | 20.3 | – | –
14 | GUCAGCUCGUGAGGAUAUACAUGUGCUGGAAACAGCACUAAUUAAUUCACAUGAGGAUCACCCAUGUAGAAGGCACGAGCUGAU | 16.2 | 17.8 | – | –
15 | GUCAGCUCGUGAGGAUAUACAUGUGCUGGAAACAGCACUAUUGUGUUCACAUGAGGAUCACCCAUGUAGAAGGCACGAGCUGAU | 18.2 | 85.6 | – | –
16 | GUCAGCUCGUGAGGAUAUACAUGUGCUGGAUACAGCACUAAUUAAUUCACAUGAGGAUCACCCAUGUAGAAGGCACGAGCUGAU | 16.1 | 18.8 | – | –
17 | GUCAGCUCGUGAGGAUAUACAUGUGCUGGAUACAGCACUAUUAAGUUCACAUGAGGAUCACCCAUGUAGAAGGCACGAGCUGAU | 15.8 | 20.4 | – | –
18 | GUCAGCUCGUUAGGAUAUACAACACUGCUUCGGCAGUGUAUUAAGAUCACAUGAGGAUCACCCAUGUAGAAGGCACGAGCUGAU | 8.16 | 29.5 | – | –
19 | GUCAUUGACAAGAAGGCAAACAUGAGGAUCACCCAUGUUCUGCAUGUAUAUUGAGGAUAUUGCCAAUGCAUGUGGAUCACCCAA | 6.92 | 11 | – | –
20 | GUCCGGCUGCCACAGGAUAUACGUGGAUCGACAUGAGGAUCACCCAUGUAUAUCCUAAUAAUUGCGUAGAAGGGUGGUCAGCCGG | – | – | 1040 | 109
21 | GUCGGAAACGACAAAAGUAGCAUAGGAGAAGGUCCAUUAAACAUGAGGAUCACCCAUGUAAUUGGGAAGGAUAUCCUAUGCUAC | – | – | 9.27 | 5.84
22 | GUCGGAAACGACAAGUCAGCUCGUGAGGAUAUACAAUAUUAAAAGAUCACAUGAGGAUCACCCAUGUAGAAGGCACGAGCUGAU | 31.7 | 442 | – | –
23 | GUCGGGAUUACAUGAGGAUCACCCAUGUCAGAACGGGCAGUUAGAAGGUGCCAUUAGGGAGAGGGUAAGGAUAUAAUUUUUGGC | – | – | 12 | 10.4
24 | GUCGGGUCUCACGCGUCGGUCCACAUGAGGAUCACCCAUGUCAAGGAUAUAGCGUCUUCCGGGCGUUAGAAGGUGACCAUUGGC | 34.6 | 48.1 | – | –
25 | GUCGUGAGACAGGAUAUCCAAUCUAAACACGAGGGAGAAGGGUCUACAUGAGGAUCACCCAUGUGGUCUCAAAA | 17.6 | 21.7 | – | –
26 | GUCGUGCGGCUUUGCUGUACGAGUACAUGAGGAUCACCCAUGUAGGAUAUGGUUCGCUUUGCGUGCCAGAAGGGCGUGCGUUGU | 28.7 | 28.1 | – | –
27 | GUCGUGUCAGGAUAUACGUUUGUUUCUUUUUUUGUUGUUUAGUAGAAGGGACAUGAGGAUCACCCAUGUUUGUU | 29.4 | 47.4 | – | –
28 | GUCUUUUUACAGAAGGUGUUUAACAUGAGGAUCACCCAUGUACAAAAGGUUAAAUUUGAUAAUAACAAGGAUAUGUACUAAUCA | – | – | 292 | 184

Row | Sequence | apparent Kd [1] [nM] | apparent Kd [2] [nM] | apparent Kd [3] [nM] | apparent Kd [4] [nM]
29 | GUGAACCGUAGGUCGUUGGCUGCACAGGAUAUGAAGGCGUACAUGAGGAUCACCCAUGUUCCCUAUCAGAAGGGUGACAGGAAA | – | – | 6.81 | 5.41
30 | GUGAAGGUAGGAUAUACGAUAAUAUAGGGUAGAUAUAUAACACAUGAGGAUCACCCAUGUAGAAGGACCAAUUG | 34.2 | 122 | – | –
31 | GUGAAGUGAGGAUAUACGAGAGAGGCUGAACCUGGAGAGAAGUAGAAGGCACAUGAGGAUCACCCAUGUUAGGA | 39.6 | 30.3 | – | –
32 | GUGCACAUUCGAGGAUAUCGGAGAGGAGUCCUUCGAGAAGGCGAUUCGUGCUGUGUUAUUCUGGACAUGAGGAUCACCCAUGUG | – | – | 50.8 | 27.8
33 | GUGCAGGUAGGAUAUACGUGAGAGCCUUGUGGGCGUCUGGUACAUGAGGAUCACCCAUGUAGAAGGACCGGGCU | 21.3 | 77.5 | – | –
34 | GUGCAUACGUGAGGAUAUGUAUUAGAUAGUGGUACAGAAGGCAUGUCAGAUGACAUGAGGAUCACCCAUGUUGGCAAAAUGCGC | – | – | 47.5 | 10.2
35 | GUGCCUUGGGAGAAGGUUACUAGCAAAGCUAUUAAAGGAUAUUCAUACCGGAAACGGACAUGAGGAUCACCCAUGUGGCACAAA | – | – | 1120 | 118
36 | GUGCGGUAGGAGAAGGACGGAGGCUUCAUUACAUACAUGAGGAUCACCCAUGUAGGAUAUCCUACCUCACGCGGCCUCCUCCUG | 6.44 | 6.79 | – | –
37 | GUGGCCCAGGCACAGGAUAUGUUUCUCGUAACAUGAGGAUCACCCAUGUGCCUAUGAGAUUUAAUGCAGAAGGGUGCACGCCACG | – | – | 135 | 18.4
38 | GUGGCUGUUAGGCUUGCGCCGGCGACAGAAGGCCAACAUGAGGAUCACCCAUGUACAAAGACCAUGGAGGAUAUGUUGCCAGUG | – | – | 41.8 | 8.95
39 | GUGGGAAUCACAGGAUAUACAUGCGCCGCUUCGUUCUACAUGAGGAUCACCCAUGUGUGGUCCGUGUAGAAGGGUGUUUGUCAC | – | – | 45.6 | 30.1
40 | GUGGUACAUGAGGAUCACCCAUGUCAGGAUAUCGUGUGUUUUUUUUCGGCCGCGCGCGCGAGAAGGGACGUCUU | 21.6 | 21.6 | – | –
41 | GUGGUACAUGAGGAUCACCCAUGUUAGGAUAUCGCGUGAGGUUUUACUUACACACACACGAGAAGGGACGUCUU | 47.5 | 36 | – | –
42 | GUGGUCAGACAUGAGGAUCACCCAUGUGGAAUAAAUAAGGAGAAGGAUAUGAAAUAUAGGAUAUAUCAGAAGGUCUGGUUGGUG | – | – | 72.2 | 77.1
43 | GUGGUCAGACAUGAGGAUCACCCAUGUGGAAUAAAUAAGGAGAAGGAUAUGCAAUAUAGGAUAUAGCAGAAGGUCUGGUUGGUG | – | – | 80.1 | 92.7
44 | GUGGUCAGACAUGAGGAUCACCCAUGUGGAAUAAAUAAGGAGAAGGAUAUGGAAUAUAGGAUAUACCAGAAGGUUUGGUUGGUG | – | – | 112 | 116
45 | GUGGUGGGUUGAGGAUAUUGGUUGUUGUUGUCCCACAUGAGGAUCACCCAUGUGGGUUGUGGUUUUGAGAAGGUUGGUUGCUGG | – | – | 18.3 | 15.5
46 | GUGGUGUAGAUACAGGAUAUGUUGCUCGUAACAUGAGGAUCACCCAUGUAUCUAUGAGAAUAAAUGCAGAAGGGUGCACACCACU | – | – | 549 | 30.1
47 | GUGUACAGAGGAUAUACUCAUGGAGUUACGAAAGUAACUUCACAUGAGGAUCACCCAUGUAGAAGGCUGUACAC | 473 | 293 | – | –
48 | GUGUACAGAGGAUAUACUUGAAUCUAGCGAAGCUAGGUUCGACAUGAGGAUCACCCAUGUAGAAGGCUGUACAC | 12.7 | 17.4 | – | –
49 | GUGUACAUAUCAGGAUAUCUAUUUCCUACAUGAGGAUCACCCAUGUAGGUGAUCACCCAAGUAAAGGAGAAGGGAUAUGUAUAC | – | – | 78.7 | 24.5
50 | GUGUACGGAGGAUAUAUAUGGGCAGGCUGACCUGCAGCUUCACAUGAGGAUCACCCAUGUAGAAGGCUGUGCAC | 31.6 | 132 | – | –
51 | GUGUACGGAGGAUAUAUGUGGCGAGCAUACGCUCGAGCUUCACAUGAGGAUCACCCAUGUAGAAGGCUGUGCAC | 19 | 102 | – | –
52 | GUGUAGAUAGCAGGAUAUCUAUUUCCUACAUGAGGAUCACCCAUGUAGAUGAUCACCCAUGUAAAGGAGAAGGGCUAUCUAUAC | – | – | 367 | 165
53 | GUGUAGCAAGGAUAUACAUGAGGAUCACCCAUGUGAAUAAGAUAGAAUAAGAUAAAGUGUAGAAGGUGCAGUGU | 39 | 34.4 | – | –
54 | GUGUAGUGAGGAUAUCGUUGUUAGGAGGAGAAGGUAGGAGGCGAGAAGGCACAUGAGGAUCACCCAUGUAUGAG | 35.1 | 23.7 | – | –
55 | GUUAACGCAUGAGGAUAUGCUCACAUUUCAAGAGCAGAAGGUAUGUCUAUAGACAUGAGGAUCACCCAUGUAUUUAUCAUUGAA | – | – | 166 | 42.5
